Consider five molecules from ChEMBL document CHEMBL1131948, “Design, synthesis, and evaluation of azapeptides as substrates and inhibitors for human rhinovirus 3C protease” (Bioorg Med Chem Lett, 1999).

Active and inactive are the calls of the source. The rule behind the calls is not given here. Where a SMILES comes first, the peptide text is derived from it. The star is where a group is joined. Boc = CC(C)(C)OC(=O)*; X1 = c1ccc(O*)cc1

Experiment [1] concerns the target T1, Human rhinovirus A protease (Human rhinovirus sp.) (UniProt Q4U254).
T1 sequence (whole entry): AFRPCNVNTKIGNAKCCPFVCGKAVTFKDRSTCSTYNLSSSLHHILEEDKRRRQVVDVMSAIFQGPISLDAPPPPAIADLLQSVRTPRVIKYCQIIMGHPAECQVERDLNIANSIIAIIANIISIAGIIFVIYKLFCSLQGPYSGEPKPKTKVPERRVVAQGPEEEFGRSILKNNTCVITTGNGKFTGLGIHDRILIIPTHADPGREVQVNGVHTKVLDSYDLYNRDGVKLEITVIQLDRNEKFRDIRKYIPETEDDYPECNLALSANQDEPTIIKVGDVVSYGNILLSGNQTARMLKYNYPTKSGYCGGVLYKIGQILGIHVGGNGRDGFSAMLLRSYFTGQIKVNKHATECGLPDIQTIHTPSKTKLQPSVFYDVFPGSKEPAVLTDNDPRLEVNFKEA
Briefly: Inhibitory activity against human rhinovirus 3C protease (HRV-14 3Cpro); Inactive. The method in brief: (§1)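 HRV-14 3C protease (0.75-3.3 µM) was preincubated with compound in 25 mM HEPES, 150 mM NaCl, 1 mM EDTA, pH 7.5, at 28-30 °C. Aliquots were taken periodically and diluted 13-fold into buffer containing 250 µM EALFQ-pNA, and absorbance was read at 405 nm. Activity is expressed relative to a no-inhibitor control, with the earliest point taken about 10-15 s after mixing.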

Experiment [2] deals with T1, Human rhinovirus A protease (Human rhinovirus sp.). Briefly: Inhibitory activity against human rhinovirus 3C protease at a concentration of 150 uM (HRV-14 3Cpro). The essentials:
as §1

Experiment [3] has the same target. Put plainly: Inhibitory activity against human rhinovirus 3C protease (HRV-14 3Cpro) at a concentration of 100 uM after 60 min of incubation. The arrangement: scale not given: the % may be the effect or the level left. The essentials:
as §1

The target is the same in experiment [4]. Briefly: Inhibitory activity against human rhinovirus 3C protease (HRV-14 3Cpro) at a concentration of 100 uM after 75 min of incubation. More on the design: scale not given: the % may be the effect or the level left. The essentials: as §1
The target is the same in experiment [5]. Briefly: Inhibitory activity against human rhinovirus 3C protease (HRV-14 3Cpro) at a concentration of 150 uM. More on the design: scale not given: the % may be the effect or the level left. The essentials: as §1
For experiment [6] the target is unchanged. Put plainly: Inhibitory activity against human rhinovirus 3C protease (HRV-14 3Cpro) at a concentration of 150 uM after 110 min of incubation. The arrangement: scale not given: the % may be the effect or the level left. The method in brief:
as §1

Experiment [7] has the same target. Put plainly: Inhibitory activity against human rhinovirus 3C protease (HRV-14 3Cpro) at a concentration of 150 uM after 15 min of incubation. The arrangement: scale not given: the % may be the effect or the level left. The method in brief:
as §1

The target is the same in experiment [8]. Put plainly: Inhibitory activity against human rhinovirus 3C protease (HRV-14 3Cpro) at a concentration of 100 uM. The arrangement: scale not given: the % may be the effect or the level left. The essentials: as §1
Experiment [9] shares this target. Put plainly: Inhibitory activity against human rhinovirus 3C protease (HRV-14 3Cpro) at a concentration of 100 uM after 110 min of incubation. More on the design: scale not given: the % may be the effect or the level left. The essentials: as §1
Experiment [10] shares this target. Put plainly: Inhibitory activity against human rhinovirus 3C protease (HRV-14 3Cpro) at a concentration of 100 uM after 15 min of incubation. More on the design: scale not given: the % may be the effect or the level left. The method in brief:
as §1

Experiment [11] shares this target. Put plainly: Inhibitory activity against human rhinovirus 3C protease (HRV-14 3Cpro) at a concentration of 100 uM after 30 min of incubation. More on the design: scale not given: the % may be the effect or the level left. The method in brief: as §1
The target is the same in experiment [12]. Put plainly: Inhibitory activity against human rhinovirus 3C protease (HRV-14 3Cpro) at a concentration of 100 uM after 45 min of incubation. The arrangement: scale not given: the % may be the effect or the level left. The method in brief: as §1
Experiment [13] has the same target. Briefly: Inhibitory activity against human rhinovirus 3C protease (HRV-14 3Cpro) at a concentration of 50 uM. More on the design: scale not given: the % may be the effect or the level left. The essentials: as §1
The target is the same in experiment [14]. Put plainly: Inhibitory activity against human rhinovirus 3C protease (HRV-14 3Cpro) at a concentration of 50 uM after 15 min of incubation. The arrangement: scale not given: the % may be the effect or the level left. The essentials:
as §1

Experiment [15] shares this target. Put plainly: Inhibitory activity against human rhinovirus 3C protease (HRV-14 3Cpro) at a concentration of 50 uM after 30 min of incubation. The arrangement: scale not given: the % may be the effect or the level left. The essentials:
as §1

For experiment [16] the target is unchanged. Put plainly: Inhibitory activity against human rhinovirus 3C protease (HRV-14 3Cpro) at a concentration of 50 uM after 45 min of incubation. The arrangement: scale not given: the % may be the effect or the level left. The essentials:
as §1

For experiment [17] the target is unchanged. Briefly: Inhibitory activity against human rhinovirus 3C protease (HRV-14 3Cpro) at a concentration of 150 uM after 30 min of incubation. More on the design: scale not given: the % may be the effect or the level left. The method in brief:
as §1

Experiment [18] shares this target. Put plainly: Inhibitory activity against human rhinovirus 3C protease (HRV-14 3Cpro) at a concentration of 150 uM after 60 min of incubation. The arrangement: scale not given: the % may be the effect or the level left. The essentials:
as §1

The target is the same in experiment [19]. Put plainly: Inhibitory activity against human rhinovirus 3C protease (HRV-14 3Cpro) at a concentration of 150 uM after 75 min of incubation. More on the design: scale not given: the % may be the effect or the level left. The essentials:
as §1

For experiment [20] the target is unchanged. Put plainly: Inhibitory activity against human rhinovirus 3C protease (HRV-14 3Cpro) at a concentration of 150 uM after 90 min of incubation. More on the design: scale not given: the % may be the effect or the level left. The method in brief:
as §1

As for `CC(C)C[C@H](NC(=O)[C@@H](NC(=O)OC(C)(C)C)C(C)C)C(=O)N[C@@H](Cc1ccccc1)C(=O)NN(CCC(N)=O)C(=O)OCc1ccccc1`, the result in experiment [1] was inactive.
Still for that read-out and setting: to `CC(C)C[C@H](NC(=O)[C@@H](NC(=O)OC(C)(C)C)C(C)C)C(=O)N[C@@H](Cc1ccccc1)C(=O)NN(CCC(N)=O)C(=O)OCC(Cl)(Cl)Cl` belongs “inactive”.
As to `CC(C)C[C@H](NC(=O)[C@@H](NC(=O)OC(C)(C)C)C(C)C)C(=O)N[C@@H](Cc1ccccc1)C(=O)NCC(=O)Oc1ccccc1` (Boc-VLFG-X1), in experiment [2], the k is 0.009 min⁻¹.
As for `CC(C)C[C@H](NC(=O)[C@@H](NC(=O)OC(C)(C)C)C(C)C)C(=O)N[C@@H](Cc1ccccc1)C(=O)NN(CCC(N)=O)C(=O)Oc1ccccc1`, the Activity in experiment [3] turned out to be 90%; in experiment [4], 95%; in experiment [5] it was 5%; in experiment [6], 85%; in [7], 10%; in experiment [8], 18%. Besides, the Activity in [9] was 95%; in [10], 18%; in experiment [11], 28%; in [12] it was 62%; in experiment [13], 23%; in [14], 40%. In addition, the Activity in experiment [15] amounted to 75%; in [16], 85%; in experiment [17], 13%; in experiment [18], 20%; in experiment [19] it was 45%; in experiment [20] it was 70%.
With `CC(C)(C)OC(=O)N[C@@H](Cc1ccccc1)C(=O)NN(CCC(N)=O)C(=O)Oc1ccccc1`, in experiment [1], the outcome was inactive.
